Reference: ChEMBL document CHEMBL1155454, “The pthaladyns: GTP competitive inhibitors of dynamin I and II GTPase derived from virtual screening” (J Med Chem, 2010)
Calls of active or inactive are those of the source. The calls are words filed in the database; no cut-off is given here.

Experiments:
Ovis aries [1] = species: Ovis aries; assay: Inhibition of sheep brain dynamin 1 at 400 uM after 30 mins by malachite green method
Procedure, shortened: (§1)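 Enzyme was endogenous dynamin I purified from sheep brain. GTPase activity was read by malachite green phosphate detection, with dynamin and lipid levels set for adequate optical response. Inhibition was also scored at single concentrations of 300 or 400 μM.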

[2] = Inhibition of sheep brain dynamin 1 after 30 mins by malachite green method; parameters: species or system Ovis aries; procedure, shortened: as §1
Dynamin-1 = target: T1, Dynamin-1 (Rattus norvegicus, UniProt P21575); assay: Inhibition of dynamin 1-mediated synaptic vesicle endocytosis in Sprague-Dawley rat synaptosomes assessed as uptake of FM 4-64 dye after 30 mins by automated acquisition and analysis system; assay type: subcellular, Brain
T1 sequence (P21575 whole entry): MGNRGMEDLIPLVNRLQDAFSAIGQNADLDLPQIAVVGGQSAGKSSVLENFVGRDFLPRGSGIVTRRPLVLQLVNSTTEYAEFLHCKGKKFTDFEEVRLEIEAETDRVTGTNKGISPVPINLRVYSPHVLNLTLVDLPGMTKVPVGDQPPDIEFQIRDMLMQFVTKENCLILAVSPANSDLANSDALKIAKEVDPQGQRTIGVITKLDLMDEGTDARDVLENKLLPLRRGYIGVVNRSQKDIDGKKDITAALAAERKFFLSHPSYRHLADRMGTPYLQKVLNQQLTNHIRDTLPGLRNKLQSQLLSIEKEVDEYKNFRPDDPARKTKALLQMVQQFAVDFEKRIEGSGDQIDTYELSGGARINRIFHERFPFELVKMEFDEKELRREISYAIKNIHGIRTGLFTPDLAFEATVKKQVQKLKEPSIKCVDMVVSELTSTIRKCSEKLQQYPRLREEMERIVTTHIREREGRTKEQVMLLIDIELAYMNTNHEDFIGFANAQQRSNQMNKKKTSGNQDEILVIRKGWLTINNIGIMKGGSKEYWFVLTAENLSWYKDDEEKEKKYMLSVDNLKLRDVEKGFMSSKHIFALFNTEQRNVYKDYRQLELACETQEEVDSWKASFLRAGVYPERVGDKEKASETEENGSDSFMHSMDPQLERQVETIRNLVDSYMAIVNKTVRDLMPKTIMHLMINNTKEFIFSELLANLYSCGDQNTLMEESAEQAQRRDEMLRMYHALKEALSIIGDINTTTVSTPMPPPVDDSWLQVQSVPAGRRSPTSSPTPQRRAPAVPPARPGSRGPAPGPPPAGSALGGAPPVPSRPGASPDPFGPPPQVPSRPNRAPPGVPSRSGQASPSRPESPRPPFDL
Procedure, shortened: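 Rat brain nerve terminals (isolated synaptosomes) used for synaptic vesicle endocytosis. Endocytosis was tracked as change in uptake of the styryl dye FM4-64, an endocytic marker.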

Ovis aries [3] = species: Ovis aries; assay: Inhibition of sheep brain dynamin 1 at 300 uM after 30 mins by malachite green method; procedure, shortened: as §1
Ovis aries [4] = species: Ovis aries; assay: Competitive inhibition of dynamin 1 from sheep brain at 14 to 19 uM by Lineweaver-Burke plot
Procedure, shortened: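 Dynamin I GTPase purified from sheep brain, read by malachite green phosphate release. Michaelis-Menten kinetics with inhibitor at 14, 15, 16, 17, 18 and 19 μM and Mg2+·GTP substrate at 60-200 μM. Double-reciprocal (Lineweaver-Burke) plot of reaction velocity against substrate. Four independent experiments, each in triplicate; mean ± SEM.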

Dynamin-2 [5] = target: T2, Dynamin-2 (Homo sapiens, UniProt P50570); assay: Inhibition of recombinant dynamin 2 expressed in Sf9 cells after 30 mins by malachite green method
T2 sequence (P50570 whole entry): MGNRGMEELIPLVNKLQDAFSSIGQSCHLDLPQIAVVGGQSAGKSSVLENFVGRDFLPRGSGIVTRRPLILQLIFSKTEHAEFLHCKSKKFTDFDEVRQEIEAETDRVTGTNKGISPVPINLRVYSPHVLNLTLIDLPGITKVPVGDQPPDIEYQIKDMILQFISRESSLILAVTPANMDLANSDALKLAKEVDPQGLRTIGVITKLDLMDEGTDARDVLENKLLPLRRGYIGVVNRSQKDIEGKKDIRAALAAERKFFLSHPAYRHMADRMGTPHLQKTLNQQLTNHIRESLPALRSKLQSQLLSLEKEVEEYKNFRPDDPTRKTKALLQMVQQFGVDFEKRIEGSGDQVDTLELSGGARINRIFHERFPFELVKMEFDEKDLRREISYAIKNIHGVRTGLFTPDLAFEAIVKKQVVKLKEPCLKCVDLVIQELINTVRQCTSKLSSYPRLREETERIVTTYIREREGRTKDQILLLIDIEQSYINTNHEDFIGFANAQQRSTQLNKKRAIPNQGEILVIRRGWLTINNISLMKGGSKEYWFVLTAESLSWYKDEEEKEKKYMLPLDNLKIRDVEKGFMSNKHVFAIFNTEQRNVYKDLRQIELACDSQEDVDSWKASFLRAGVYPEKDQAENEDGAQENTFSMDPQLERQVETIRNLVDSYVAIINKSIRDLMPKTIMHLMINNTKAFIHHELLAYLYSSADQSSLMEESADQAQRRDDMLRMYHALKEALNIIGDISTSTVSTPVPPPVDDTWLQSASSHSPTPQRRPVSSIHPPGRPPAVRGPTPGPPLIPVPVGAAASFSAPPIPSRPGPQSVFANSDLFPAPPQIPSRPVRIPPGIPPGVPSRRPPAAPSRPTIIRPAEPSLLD

Dynamin-2 [6] = target: T2, Dynamin-2; assay: Inhibition of dynamin 2-mediated receptor-induced endocytosis in human U2OS cells assessed as uptake of Tf-TxR dye after 30 mins by automated acquisition and analysis system; assay type: cell-based

| inhibition (Ovis aries [1]) | IC50 [2] | SMILES | also measured |
| --- | --- | --- | --- |
| inactive | – | O=C(Nc1cc(Cl)ccc1C(=O)O)c1ccc2c(c1)C(=O)N(CCCCc1ccccc1)C2=O | – |
| – | 4.58 µM | O=C(Nc1cc(Cl)ccc1C(=O)O)c1ccc2c(c1)C(=O)N(c1ccc(CO)cc1)C2=O | IC50 (Dynamin-1; read-out: IC50): 690 µM |
| – | – | CCOC(=O)c1ccc(N2C(=O)c3ccc(C(=O)Nc4cc(Cl)ccc4C(=O)O)cc3C2=O)cc1 | inhibition (Ovis aries [3]): 50% |
| 40% | > 400 µM | O=C(Nc1cc(Cl)ccc1C(=O)O)c1ccc2c(c1)C(=O)N(c1ccccc1-c1ccccc1)C2=O | – |
| inactive | – | Cc1cccc(C)c1N1C(=O)c2ccc(C(=O)Nc3cc(Cl)ccc3C(=O)O)cc2C1=O | – |
| – | 311 µM | Nc1ccccc1N1C(=O)c2ccc(C(=O)Nc3cc(Cl)ccc3C(=O)O)cc2C1=O | – |
| – | 17.4 µM | O=C(Nc1cc(Cl)ccc1C(=O)O)c1ccc2c(c1)C(=O)N(c1cccc([N+](=O)[O-])c1)C2=O | Activity (Ovis aries [4]): Active; IC50 (Dynamin-1; read-out: IC50): 12.9 µM |
| – | 267 µM | O=C(Nc1cc(Cl)ccc1C(=O)O)c1ccc2c(c1)C(=O)N(c1ccc(C(=O)O)c(O)c1)C2=O | – |
| – | 104 µM | O=C(O)CCc1ccc(N2C(=O)c3ccc(C(=O)Nc4cc(Cl)ccc4C(=O)O)cc3C2=O)cc1 | – |
| – | 95 µM | O=C(O)c1ccc(N2C(=O)c3ccc(C(=O)Nc4cc(Cl)ccc4C(=O)O)cc3C2=O)cc1 | – |
| inactive | – | O=C(Nc1cc(Cl)ccc1C(=O)O)c1ccc2c(c1)C(=O)N(c1ccccc1CO)C2=O | – |
| – | 184 µM | O=C(Nc1cc(Cl)ccc1C(=O)O)c1ccc2c(c1)C(=O)N(c1ccccc1C(=O)O)C2=O | – |
| – | 94 µM | Nc1cccc(N2C(=O)c3ccc(C(=O)Nc4cc(Cl)ccc4C(=O)O)cc3C2=O)c1 | – |
| – | 84 µM | O=C(Nc1cc(Cl)ccc1C(=O)O)c1ccc2c(c1)C(=O)N(Cc1cccnc1)C2=O | – |
| inactive | – | Nc1ccc(N2C(=O)c3ccc(C(=O)Nc4cc(Cl)ccc4C(=O)O)cc3C2=O)cc1 | – |
| inactive | – | O=C(Nc1cc(Cl)ccc1C(=O)O)c1ccc2c(c1)C(=O)N(c1cccc3ccccc13)C2=O | – |

| inhibition (Ovis aries [1]) | IC50 [2] | SMILES | also measured |
| --- | --- | --- | --- |
| inactive | – | COc1ccc(CN2C(=O)c3ccc(C(=O)Nc4cc(Cl)ccc4C(=O)O)cc3C2=O)cc1 | – |
| inactive | – | O=C(Nc1cc(Cl)ccc1C(=O)O)c1ccc2c(c1)C(=O)N(C1CCCc3ccccc31)C2=O (centres undefined) | – |
| – | 112 µM | CC(C)(C)c1ccc(N2C(=O)c3ccc(C(=O)Nc4cc(Cl)ccc4C(=O)O)cc3C2=O)cc1 | – |
| inactive | – | O=C(Nc1cc(Cl)ccc1C(=O)O)c1ccc2c(c1)C(=O)N(CCc1ccccc1)C2=O | – |
| inactive | – | O=C(Nc1cc(Cl)ccc1C(=O)O)c1ccc2c(c1)C(=O)N(Cc1ccccc1)C2=O | – |
| – | 95.5 µM | O=C(O)Cc1ccc(N2C(=O)c3ccc(C(=O)Nc4cc(Cl)ccc4C(=O)O)cc3C2=O)cc1 | – |
| inactive | – | CSc1ccc(N2C(=O)c3ccc(C(=O)Nc4cc(Cl)ccc4C(=O)O)cc3C2=O)cc1 | – |
| – | 39.8 µM | O=C(Nc1cc(Cl)ccc1C(=O)O)c1ccc2c(c1)C(=O)N(c1ccc(O)cc1)C2=O | IC50 (Dynamin-2 [5]): 114 µM; IC50 (Dynamin-1): Not Active; IC50 (Dynamin-2 [6]): Not Active |
| inactive | – | O=C(Nc1cc(Cl)ccc1C(=O)O)c1ccc2c(c1)C(=O)N(c1ccccc1)C2=O | – |
| inactive | – | COc1cccc(N2C(=O)c3ccc(C(=O)Nc4cc(Cl)ccc4C(=O)O)cc3C2=O)c1 | – |
| inactive | – | O=C(Nc1cc(Cl)ccc1C(=O)O)c1ccc2c(c1)C(=O)N(c1cccc(O)c1)C2=O | – |
| – | 78 µM | COc1ccc(N2C(=O)c3ccc(C(=O)Nc4cc(Cl)ccc4C(=O)O)cc3C2=O)cc1 | – |
| – | 61 µM | O=C(Nc1cc(Cl)ccc1C(=O)O)c1ccc2c(c1)C(=O)N(c1ccccc1O)C2=O | IC50 (Dynamin-1; read-out: IC50): 119 µM |
| – | 16.6 µM | O=C(Nc1cc(Cl)ccc1C(=O)O)c1ccc2c(c1)C(=O)N(c1ccc([N+](=O)[O-])cc1)C2=O | – |
| – | 111 µM | O=C(Nc1cc(Cl)ccc1C(=O)O)c1ccc2c(c1)C(=O)N(c1cccc(CO)c1)C2=O | – |
